Laboratory results: publication PMC4474499 (Science Advances, 2015)

How the values were obtained:
human TLR1/2 = human TLR1/2 (Homo sapiens, UniProt O60603+Q15399); assay: Competition binding ELISA assay with biotin-labeled Pam3CSK4; conditions: 50 nM (100 ng/ml) Biotin-Pam3, 0 to 7 μM CU-T12-9
Summary of the method: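 Human TLR1 (5 μg/ml) plus TLR2 (4 μg/ml), or BSA, coated in 0.1 M acetate pH 5.0 overnight at 4°C. Blocked with 5% BSA 1 h. Biotin-Pam3CSK4 with or without test compound, 1 h RT. Then streptavidin-HRP (1:2000) 1 h, TMB 10–30 min, stopped with 1 M H3PO4. A450 read, 620 nm reference. Signal at zero compound set as 100%.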

HEK-Blue hTLR2 cells [1] = assay: MTT cell viability assay in HEK-Blue hTLR2 cells; assay type: cell-based, human; conditions: up to 100 μM, 24 h
Summary of the method: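 HEK-Blue hTLR2 cells, 40,000/well in DMEM/10% FBS, grown 24 h at 37°C, 5% CO2. Medium then replaced by Opti-MEM (0.5% FBS, non-essential amino acids) with compounds at 0–100 μM for 24 h. MTT added for 4 h; formazan dissolved in DMSO; A560 read. Cytotoxicity % = 1 − (sample − blank)/(control − blank), ×100.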

TNF-α = TNF-α ELISA in Raw 264.7 cells; assay type: cell-based; conditions: Mus musculus, RAW264.7, 24 h, read-out: EC50, TNF-α production
Summary of the method: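 RAW 264.7 cells, 1 × 10^6/well in six-well plates, grown 24 h. Medium refreshed (RPMI 1640). Treated 24 h with test compound; 66 nM Pam3CSK4 as positive control. Supernatants frozen at −80°C. TNF-α quantified by sandwich ELISA against recombinant cytokine standards, each sample in triplicate.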

Raw 264.7 cells [2] = assay: In vitro NO activation assay for Raw 264.7 cells; assay type: cell-based, mouse; conditions: Raw 264.7 cells, 24 hours
Summary of the method: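 RAW 264.7 cells, 80,000/well, grown 24 h. Non-adherent cells removed; medium changed to unsupplemented RPMI 1640. Treated 24 h with test compound, or 66 nM (100 ng/ml) Pam3CSK4 as control. Supernatant reacted 15 min in the dark with 2,3-diaminonaphthalene in HCl, quenched with NaOH. Fluorescence read at ex 365/em 450 nm; nitrite calculated from a standard curve.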

HEK-Blue hTLR2 cells [3] = assay: QUANTI-Blue SEAP assay with anti-hTLR antibodies; assay type: cell-based, human; conditions: 60 nM, 24 hours
Summary of the method: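 HEK-Blue hTLR2 cells, 4 × 10^4/well, grown 24 h. Then 24 h in Opti-MEM/0.5% FBS containing 60 nM test compound, 0.66 nM Pam3CSK4 or 0.77 nM Pam2CSK4. Anti-hTLR1 IgG, anti-hTLR2 IgA or anti-hTLR6 IgA added at 0–10 μg/ml. Supernatant incubated with QUANTI-Blue 1 h at 37°C; A655 read.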

human TLR2 = human TLR2 (Homo sapiens, UniProt O60603+Q15399); assay: SEAP reporter gene detection assay in HEK-Blue hTLR2 cells; assay type: cell-based
Summary of the method: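 HEK-Blue hTLR2 cells (SEAP reporter), 4 × 10^4/well, grown 24 h. Then 24 h in Opti-MEM/0.5% FBS with compounds at 0–50 μM or 0–100 μM. Pam3CSK4 (0–66 nM) used as reference agonist. Supernatant heat-treated 30 min at 65°C, cooled, mixed with SEAP buffer and CSPD substrate; luminescence read after 20 min.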

TLR1 = target: T1, TLR1 (Homo sapiens, UniProt Q15399); assay: Microscale thermophoresis; assay type: binding
T1 sequence (Q15399 25-580 limits assumed): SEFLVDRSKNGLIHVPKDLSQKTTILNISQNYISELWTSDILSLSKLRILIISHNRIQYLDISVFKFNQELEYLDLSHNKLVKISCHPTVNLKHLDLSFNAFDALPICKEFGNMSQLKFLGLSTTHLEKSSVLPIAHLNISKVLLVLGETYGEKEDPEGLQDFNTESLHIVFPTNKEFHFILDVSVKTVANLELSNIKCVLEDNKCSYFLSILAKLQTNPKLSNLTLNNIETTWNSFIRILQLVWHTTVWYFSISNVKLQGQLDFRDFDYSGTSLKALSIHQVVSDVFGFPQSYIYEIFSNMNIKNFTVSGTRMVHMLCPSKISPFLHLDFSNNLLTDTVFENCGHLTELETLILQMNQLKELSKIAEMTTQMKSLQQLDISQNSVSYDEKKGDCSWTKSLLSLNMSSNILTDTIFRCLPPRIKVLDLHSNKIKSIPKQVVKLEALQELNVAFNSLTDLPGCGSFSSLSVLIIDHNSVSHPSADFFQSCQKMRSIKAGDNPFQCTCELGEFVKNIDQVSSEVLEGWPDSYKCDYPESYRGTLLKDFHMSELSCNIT
Summary of the method: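 Human TLR1 expressed in baculovirus-infected High Five insect cells and purified on protein A Sepharose. Labelled with NT-647 and held at 10 nM. Test compound varied 0.31 nM–10 μM. Buffer: 50 mM Tris-HCl pH 7.6, 150 mM NaCl, 10 mM MgCl2, 0.05% Tween 20, in glass capillaries. Apparent Kd fitted from thermophoresis.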

Raw 264.7 cells [4] = assay: Quantitative RT-PCR of mRNA levels in Raw 264.7 macrophage cells; assay type: cell-based, mouse
Summary of the method: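 RAW 264.7 cells, 1 × 10^6/well, grown 24 h, then given fresh RPMI 1640. Exposed to test compound, or 33 nM (50 ng/ml) Pam3CSK4, for 0, 2, 8 or 24 h. Cells washed in cold PBS and frozen. Total RNA extracted (RNeasy) for qRT-PCR. Fold change calculated by ΔΔCt versus DMSO-treated cells, means ± SD.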

human TLR2, sequence (O60603 21-784): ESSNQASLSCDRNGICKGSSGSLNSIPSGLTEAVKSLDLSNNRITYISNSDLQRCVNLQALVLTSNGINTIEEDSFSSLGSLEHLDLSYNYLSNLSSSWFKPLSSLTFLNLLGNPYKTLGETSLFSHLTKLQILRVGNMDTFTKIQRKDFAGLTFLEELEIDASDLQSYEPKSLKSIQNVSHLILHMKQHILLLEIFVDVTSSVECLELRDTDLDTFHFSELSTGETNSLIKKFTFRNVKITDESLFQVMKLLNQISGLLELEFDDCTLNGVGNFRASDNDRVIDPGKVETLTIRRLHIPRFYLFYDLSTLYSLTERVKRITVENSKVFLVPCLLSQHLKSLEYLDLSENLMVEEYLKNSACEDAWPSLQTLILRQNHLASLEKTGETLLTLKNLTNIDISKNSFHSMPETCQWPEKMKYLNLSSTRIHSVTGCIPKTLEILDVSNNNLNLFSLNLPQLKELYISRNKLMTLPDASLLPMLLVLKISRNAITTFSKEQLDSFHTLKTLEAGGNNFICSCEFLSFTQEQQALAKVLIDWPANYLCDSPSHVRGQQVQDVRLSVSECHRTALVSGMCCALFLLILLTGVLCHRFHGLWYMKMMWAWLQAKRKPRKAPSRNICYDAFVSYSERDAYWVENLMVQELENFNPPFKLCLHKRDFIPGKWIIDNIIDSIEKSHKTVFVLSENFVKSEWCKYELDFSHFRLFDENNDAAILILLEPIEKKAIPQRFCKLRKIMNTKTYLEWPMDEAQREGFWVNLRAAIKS
human TLR2, sequence (Q15399 25-786): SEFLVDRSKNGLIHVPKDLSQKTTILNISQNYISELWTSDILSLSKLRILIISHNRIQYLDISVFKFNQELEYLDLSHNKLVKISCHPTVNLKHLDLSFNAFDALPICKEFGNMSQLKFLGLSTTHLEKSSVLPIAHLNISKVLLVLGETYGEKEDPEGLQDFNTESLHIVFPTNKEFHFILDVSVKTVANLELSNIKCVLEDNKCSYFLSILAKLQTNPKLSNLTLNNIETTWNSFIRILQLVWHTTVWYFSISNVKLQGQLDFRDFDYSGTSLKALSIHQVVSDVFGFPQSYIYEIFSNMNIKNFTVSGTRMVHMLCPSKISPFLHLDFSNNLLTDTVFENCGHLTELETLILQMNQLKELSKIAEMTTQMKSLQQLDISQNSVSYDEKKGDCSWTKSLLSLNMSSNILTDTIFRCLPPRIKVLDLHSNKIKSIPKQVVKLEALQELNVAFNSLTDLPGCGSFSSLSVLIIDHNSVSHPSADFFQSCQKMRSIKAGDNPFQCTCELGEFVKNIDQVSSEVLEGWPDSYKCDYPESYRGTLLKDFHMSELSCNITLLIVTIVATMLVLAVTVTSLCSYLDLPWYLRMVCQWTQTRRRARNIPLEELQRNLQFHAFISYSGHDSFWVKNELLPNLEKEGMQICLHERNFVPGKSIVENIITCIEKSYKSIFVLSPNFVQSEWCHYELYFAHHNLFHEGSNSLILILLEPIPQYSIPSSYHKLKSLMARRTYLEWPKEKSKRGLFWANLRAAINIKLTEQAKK
human TLR1/2, sequence (O60603 21-588 limits assumed, one chain of several): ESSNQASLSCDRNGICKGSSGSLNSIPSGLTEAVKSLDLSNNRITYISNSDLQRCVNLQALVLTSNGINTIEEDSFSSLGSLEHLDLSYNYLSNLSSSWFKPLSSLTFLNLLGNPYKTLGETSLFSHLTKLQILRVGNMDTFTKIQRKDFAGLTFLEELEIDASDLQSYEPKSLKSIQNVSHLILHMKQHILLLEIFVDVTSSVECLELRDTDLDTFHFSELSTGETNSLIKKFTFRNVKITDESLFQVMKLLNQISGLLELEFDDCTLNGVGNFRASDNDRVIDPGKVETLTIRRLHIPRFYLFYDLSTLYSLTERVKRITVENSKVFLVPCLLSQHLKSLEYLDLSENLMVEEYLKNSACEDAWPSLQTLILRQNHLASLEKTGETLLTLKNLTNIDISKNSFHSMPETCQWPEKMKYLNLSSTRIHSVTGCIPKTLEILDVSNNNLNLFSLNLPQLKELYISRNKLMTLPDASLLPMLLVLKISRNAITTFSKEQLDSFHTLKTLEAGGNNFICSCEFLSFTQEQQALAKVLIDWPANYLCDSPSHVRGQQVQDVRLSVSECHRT

CNc1ccc([N+](=O)[O-])cc1-n1cnc(-c2ccc(C(F)(F)F)cc2)c1 [CU-T12-9, N-methyl-4-nitro-2-(4-(4-(trifluoromethyl)phenyl)-1H-imidazol-1-yl)aniline]
competition with Biotin-Pam3 binding to TLR1/2 (human TLR1/2): can compete | cytotoxicity (HEK-Blue hTLR2 cells [1]): negligible cytotoxicity | EC50 (TNF-α): 60.5 ± 17 nM | NO production (Raw 264.7 cells [2]): efficiently triggered NO production | activation of QUANTI-Blue SEAP signaling (HEK-Blue hTLR2 cells [3]): strongly activates | EC50 (human TLR2): 52.9 ± 6.2 nM | activation of SEAP signaling, hTLR2 (human TLR2; 0 to 20 μM, 24 hours): strongly activate | increase in potency relative to GA (factor) (human TLR2; replacement of –NO2 at R3): 50 | Kd (TLR1): 229 ± 66 nM | TLR1 mRNA (Raw 264.7 cells [4]; 1 μM CU-T12-9, 24 hours): potently increased | time of highest TLR2 mRNA expression (Raw 264.7 cells [4]; 1 μM CU-T12-9 or 33 nM (50 ng/ml) Pam3CSK4, measured at 2, 8, 24 hours): 2 h | IL-10 mRNA (Raw 264.7 cells [4]; 2 hours, decreased over time): up-regulated | TNF mRNA expression (Raw 264.7 cells [4]; over time, maximal expression after 8 hours): increased | iNOS mRNA expression (Raw 264.7 cells [4]; over time, peaked at 24 hours): increased
